Experimental data gathered from unrelated publications.
Each line is one published result; the experiments were not run side by side.
EGFR del752-759: Epidermal growth factor receptor (EGFR, Homo sapiens, UniProt P00533, del752-759)
EGFR del747-752/P753S: Epidermal growth factor receptor (EGFR, Homo sapiens, UniProt P00533, del747-752/P753S)
EGFR del746-750: Epidermal growth factor receptor (EGFR, Homo sapiens, UniProt P00533, del746-750)
EGFR L858R: Epidermal growth factor receptor (EGFR, Homo sapiens, UniProt P00533, L858R)
EGFR L861Q: Epidermal growth factor receptor (EGFR, Homo sapiens, UniProt P00533, L861Q)
EGFR G719S: Epidermal growth factor receptor (EGFR, Homo sapiens, UniProt P00533, G719S)
EGFR L858R/T790M: Epidermal growth factor receptor (EGFR, Homo sapiens, UniProt P00533, L858R/T790M)
EGFR: Epidermal growth factor receptor (EGFR, Homo sapiens, UniProt P00533)

| SMILES | target | observed | method | tested at | remaining binding |
| --- | --- | --- | --- | --- | --- |
| Nc1ncc2c(n1)-c1c([nH]c3ccc(C#CC4CC4)cc13)CCCC2 | EGFR del752-759 | binding | competition with immobilised ligand | 1 µM | 100% |
| O=C(c1ccc(Nc2ncc(Cl)c(-c3ccc(Cl)s3)n2)cc1)N1CCC(N2CCCC2)CC1 | EGFR del747-752/P753S | binding | competition with immobilised ligand | 1 µM | 82% |
| CCOCCn1cc(C(=O)Nc2ccc(-n3nc(-c4cccnc4)cc3C(F)(F)F)cn2)ccc1=O | Epidermal growth factor receptor (EGFR, Homo sapiens, UniProt P00533, del747-750/T751S) | cell-free assay | competition with immobilised ligand | 1 µM | 100% |
| CN1CCN(c2ccc(Nc3nccc(-c4cccc([N+](=O)[O-])c4)n3)cc2C(F)(F)F)CC1 | Epidermal growth factor receptor (EGFR, Homo sapiens, UniProt P00533, G719C) | binding | – | 10 µM | 69% |
| O=C(NCCCN1CCOCC1)c1ccc(Nc2ncc(Cl)c(-c3ccc(Cl)s3)n2)cc1 | EGFR del746-750 | binding | competition with immobilised ligand | 1 µM | 92% |
| CS(=O)(=O)NCC[C@H](NC(=O)c1cncc2c1cnn2-c1ccc(F)cc1)c1ccnc(S(C)(=O)=O)c1 | EGFR L858R | cell-free assay | competition with immobilised ligand | 1 µM | 83% |
| CC1CCCN1c1nccc(-c2cnn3ncccc23)n1 (centres unmarked) | EGFR L861Q | binding | – | 1 µM | 100% |
| Cc1c(NC(=O)c2cc(C(N)=O)nc3cc(F)ccc23)c(C(F)(F)F)nn1Cc1ccc(C#N)cc1 | EGFR del752-759 | cell-free assay | competition with immobilised ligand | 1 µM | 79% |
| C[C@H]1CCN(c2nccc(-c3cnn4ncccc34)n2)C1 | EGFR G719S | binding | – | 1 µM | 75% |
| O=C(NCCCN1CCOCC1)c1ccc(Nc2nccc(-c3cc4ccccc4s3)n2)cc1 | EGFR L858R/T790M | binding | competition with immobilised ligand | 1 µM | 75% |
| c1cncc(-c2cccc(Nc3nccc(NC4CCCCC4)n3)c2)c1 | EGFR | binding | competition with immobilised ligand | 10 µM | 56% |
| CN(C)c1nccc(-c2cnn3ncccc23)n1 | EGFR G719S | binding | – | 1 µM | 100% |
| COc1cnc(Nc2cccc(S(N)(=O)=O)c2)nc1N1CCN(c2ccccc2)C(=O)C1 | EGFR L858R | binding | competition with immobilised ligand | 1 µM | 100% |
| O=C(NCC1CCOCC1)c1n[nH]cc1NC(=O)c1c(F)cccc1F | EGFR G719S | binding | competition with immobilised ligand | 1 µM | 100% |
| COc1cnc(Nc2cccc(S(N)(=O)=O)c2)nc1N1CCN(c2ccccc2)CC1 | EGFR L858R/T790M | binding | competition with immobilised ligand | 1 µM | 87% |
| CO[C@@H](C)c1c(Nc2ccc([C@H](N(C)C(=O)C3CCS(=O)(=O)CC3)C(F)(F)F)cc2)cnc2cc(Cl)nn12 | Epidermal growth factor receptor (EGFR, Homo sapiens, UniProt P00533, T790M) | cell-free assay | competition with immobilised ligand | 1 µM | 90% |
| N[C@@H]1CCN(c2nccc(-c3cnn4ncccc34)n2)C1 | EGFR L861Q | binding | – | 1 µM | 92% |
| Cn1nc(C(=O)NCc2ccc(C(=O)O)cc2)cc1-c1ccc2[nH]ccc2c1 | EGFR | cell-free assay | competition with immobilised ligand | 0.1 µM | 100% |
| CCN1CCN(Cc2ccc(C(=O)Nc3ccc(C)c(Oc4ccc5c(c4)CC(=O)N5)c3)cc2C(F)(F)F)CC1 | EGFR del747-752/P753S | binding | competition with immobilised ligand | 1 µM | 100% |
| COc1cccc(CNC(=O)c2nc3scc(COCc4ccc(C(=O)O)cc4)c3c(=O)[nH]2)c1 | Epidermal growth factor receptor (EGFR, Homo sapiens, UniProt P00533, A750P/del747-749) | cell-free assay | competition with immobilised ligand | 1 µM | 76% |
| CN(C)c1ncc(F)c(-c2cnn3ncccc23)n1 | EGFR del752-759 | binding | – | 1 µM | 100% |
| O=C(Nc1cnc(Oc2ccc(F)cc2)nc1)N1CCc2ncccc2[C@@H]1c1ccc(F)cc1 | EGFR del746-750 | cell-free assay | competition with immobilised ligand | 1 µM | 100% |
| COc1ccnn2ncc(-c3ccnc(N(C)C)n3)c12 | EGFR G719S | binding | – | 1 µM | 96% |
